Results on 38 variants are retold here after the RNAGym collection of RNA variant scans (doi:10.1038/s41586-018-0170-7).

The chains are these.
B1: tRNA (parent)
chain: GUUCCGUUGGCGUAAUGGUAACGCGUCUCCCUCCUAAGGAGAAGACUGCGGGUUCGAGUCCCGUACGGAACG

Variants of B1 are the subject of this series. Description: yeast fitness, log relative to wild type (ln ratio); higher = fitter; tRNA-Arg(CCU), competitive growth, 37 C, 1 M NaCl. The gist of the method: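 A combinatorial tRNA-Arg(CCU) variant library was carried on a HIS3 centromeric plasmid in BY4742 lacking the chromosomal gene, from two independent transformations. Pools grew 4 generations in SC-HIS at 30 °C, then ~6.5 generations (~26.5 h) in SC-HIS 1M NaCl at 37 °C, with three outputs per input. Variants were counted by 125 bp paired-end Illumina sequencing. Fitness is ln of each genotype's generations (OD-scaled log2 output/input frequency, inverse-variance weighted across replicates) over the wild-type's.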
Consider AUUCCGUUGGCGUAAUGGUAACGCGUUUCCCUCCUAAGGAGAAGAUUGCGGGUUCGAGUCCCGUAUGGGGCG [G1A C27U C46U C66U A69G A70G], for which the “yeast fitness (ln)” value was -0.251.

Regarding AUUCCGUUGGCGUAAUGGUAACGCGUUUCCCUCCUAAGGAGAAGACUGCGGGUUCGAGUCCCGUACGGGUUG [G1A C27U A69G A70U C71U], the “yeast fitness (ln)” value is -0.421.

Regarding AUUCCGUUGGCGUAAUGGUAACGCGUUUCCCUCCUAAGGAGAAGACUGCGGGUUCGAGUCCCGUACGGGAUG [G1A C27U A69G C71U], the “yeast fitness (ln)” value was -0.0706.

On to AUUCCGUUGGCGUAAUGGUAACGCGUUUCCCUCCUAAGGAGAAGAUUGCGGGUUCGAGUCCCGUACGGAUCG [G1A C27U C46U A70U], for which the “yeast fitness (ln)” value was -0.088.

Take AUUCCGUUGGCGUAAUGGUAACGCGUUUCCCUCCUAAGGAGAAGAUUGCGGGUUCGAGUCCCGUACGGAGCG [G1A C27U C46U A70G]: the “yeast fitness (ln)” value is -0.175.

As for AUUCCGUUGGCGUAAUGGUAACGCGUUUCCCUCCUAAGGAGAAGACUGCGGGUUCGAGUCCCGUACGGGGUG [G1A C27U A69G A70G C71U], the “yeast fitness (ln)” value was -0.322.

On to AUUCCGUUGGCGUAAUGGUAACGCGUUUCCCUCCUAAGGAGAAGAUUGCGGGUUCGAGUCCCGUAAGGAAUG [G1A C27U C46U C66A C71U], for which the “yeast fitness (ln)” value was -0.148.

For the variant AUUCCGUUGGCGUAAUGGUAACGCGUUUCCCUCCUAAGGAGAAGACUGCGGGUUCGAGUCCCGUACGGAUUG [G1A C27U A70U C71U], the “yeast fitness (ln)” value was -0.34.

On to AUUCCGUUGGCGUAAUGGUAACGCGUUUCCCUCCUAAGGAGAAGAUUGCGGGUUCGAGUCCCGUAUGGGUUG [G1A C27U C46U C66U A69G A70U C71U], for which the “yeast fitness (ln)” value is -0.504.

With AUUCCGUUGGCGUAAUGGUAACGCGUUUCCCUCCUAAGGAGACGACUGCGGGUUCGAGUCCCGUAUGGAAUG [G1A C27U A43C C66U C71U], the “yeast fitness (ln)” value was -0.437.

In the case of AUUCCGUUGGCGUAAUGGUAACGCGUUUCCCUCCUAAGGAGACGACUGCGGGUUCGAGUCCCGUAAGGAUCG [G1A C27U A43C C66A A70U], the “yeast fitness (ln)” value was -0.136.

For the variant AUUCCGUUGGCGUAAUGGUAACGCGUUUCCCUCCUAAGGAGACGACUGCGGGUUCGAGUCCCGUAAGGAGCG [G1A C27U A43C C66A A70G], the “yeast fitness (ln)” value is -0.173.

In the case of AUUCCGUUGGCGUAAUGGUAACGCGUUUCCCUCCUAAGGAGAAGAUUGCGGGUUCGAGUCCCGUAUGGAAUG [G1A C27U C46U C66U C71U], the “yeast fitness (ln)” value was -0.454.

Turning to AUUCCGUUGGCGUAAUGGUAACGCGUUUCCCUCCUAAGGAGACGACUGCGGGUUCGAGUCCCGUAAGGGGUG [G1A C27U A43C C66A A69G A70G C71U], the “yeast fitness (ln)” value is -0.427.

As for AUUCCGUUGGCGUAAUGGUAACGCGUUUCCCUCCUAAGGAGACGACUGCGGGUUCGAGUCCCGUAAGGAUUG [G1A C27U A43C C66A A70U C71U], the “yeast fitness (ln)” value was -0.423.

AUUCCGUUGGCGUAAUGGUAACGCGUUUCCCUCCUAAGGAGAAGAUUGCGGGUUCGAGUCCCGUAUGGAUUG [G1A C27U C46U C66U A70U C71U]: the “yeast fitness (ln)” value is -0.283.

As to AUUCCGUUGGCGUAAUGGUAACGCGUUUCCCUCCUAAGGAGACGACUGCGGGUUCGAGUCCCGUAAGGGUUG [G1A C27U A43C C66A A69G A70U C71U], the “yeast fitness (ln)” value was -0.431.

AUUCCGUUGGCGUAAUGGUAACGCGUUUCCCUCCUAAGGAGAAGACUGCGGGUUCGAGUCCCGUACGGGUCG [G1A C27U A69G A70U]: the “yeast fitness (ln)” value was -0.216.

AUUCCGUUGGCGUAAUGGUAACGCGUUUCCCUCCUAAGGAGAAGACUGCGGGUUCGAGUCCCGUACGGGGCG [G1A C27U A69G A70G]: the “yeast fitness (ln)” value is -0.215.

Consider AUUCCGUUGGCGUAAUGGUAACGCGUUUCCCUCCUAAGGAGACGACUGCGGGUUCGAGUCCCGUAAGGAGUG [G1A C27U A43C C66A A70G C71U], for which the “yeast fitness (ln)” value is -0.35.

As for AUUCCGUUGGCGUAAUGGUAACGCGUUUCCCUCCUAAGGAGAAGAUUGCGGGUUCGAGUCCCGUACGGAAUG [G1A C27U C46U C71U], the “yeast fitness (ln)” value was -0.0338.

For the variant AUUCCGUUGGCGUAAUGGUAACGCGUUUCCCUCCUAAGGAGACGACUGCGGGUUCGAGUCCCGUAUGGAGCG [G1A C27U A43C C66U A70G], the “yeast fitness (ln)” value is -0.333.

Take AUUCCGUUGGCGUAAUGGUAACGCGUUUCCCUCCUAAGGAGACGACUGCGGGUUCGAGUCCCGUAUGGAUCG [G1A C27U A43C C66U A70U]: the “yeast fitness (ln)” value is -0.201.

For AUUCCGUUGGCGUAAUGGUAACGCGUUUCCCUCCUAAGGAGAAGACUGCGGGUUCGAGUCCCGUACGGGACG [G1A C27U A69G], the “yeast fitness (ln)” value was -0.295.

For the variant AUUCCGUUGGCGUAAUGGUAACGCGUUUCCCUCCUAAGGAGAAGAUUGCGGGUUCGAGUCCCGUAUGGAACG [G1A C27U C46U C66U], the “yeast fitness (ln)” value was -0.215.

With AUUCCGUUGGCGUAAUGGUAACGCGUUUCCCUCCUAAGGAGAAGAUUGCGGGUUCGAGUCCCGUAAGGAACG [G1A C27U C46U C66A], the “yeast fitness (ln)” value was -0.151.

On to AUUCCGUUGGCGUAAUGGUAACGCGUUUCCCUCCUAAGGAGAAGAUUGCGGGUUCGAGUCCCGUACGGGGCG [G1A C27U C46U A69G A70G], for which the “yeast fitness (ln)” value is -0.166.

As to AUUCCGUUGGCGUAAUGGUAACGCGUUUCCCUCCUAAGGAGAAGAUUGCGGGUUCGAGUCCCGUACGGGUCG [G1A C27U C46U A69G A70U], the “yeast fitness (ln)” value was -0.118.

For the variant AUUCCGUUGGCGUAAUGGUAACGCGUUUCCCUCCUAAGGAGACGACUGCGGGUUCGAGUCCCGUAAGGAAUG [G1A C27U A43C C66A C71U], the “yeast fitness (ln)” value is -0.277.

In the case of AUUCCGUUGGCGUAAUGGUAACGCGUUUCCCUCCUAAGGAGAAGAUUGCGGGUUCGAGUCCCGUACGGAGUG [G1A C27U C46U A70G C71U], the “yeast fitness (ln)” value was -0.0653.

For AUUCCGUUGGCGUAAUGGUAACGCGUUUCCCUCCUAAGGAGACGACUGCGGGUUCGAGUCCCGUACGGAAUG [G1A C27U A43C C71U], the “yeast fitness (ln)” value is -0.0801.

With AUUCCGUUGGCGUAAUGGUAACGCGUUUCCCUCCUAAGGAGAAGAUUGCGGGUUCGAGUCCCGUAUGGGAUG [G1A C27U C46U C66U A69G C71U], the “yeast fitness (ln)” value is -0.311.

For AUUCCGUUGGCGUAAUGGUAACGCGUUUCCCUCCUAAGGAGACGACUGCGGGUUCGAGUCCCGUAUGGAACG [G1A C27U A43C C66U], the “yeast fitness (ln)” value was -0.242.

In the case of AUUCCGUUGGCGUAAUGGUAACGCGUUUCCCUCCUAAGGAGACGACUGCGGGUUCGAGUCCCGUAUGGGUUG [G1A C27U A43C C66U A69G A70U C71U], the “yeast fitness (ln)” value is -0.505.

On to AUUCCGUUGGCGUAAUGGUAACGCGUUUCCCUCCUAAGGAGACGAUUGCGGGUUCGAGUCCCGUAUGGAGUG [G1A C27U A43C C46U C66U A70G C71U], for which the “yeast fitness (ln)” value is -0.299.

On to AUUCCGUUGGCGUAAUGGUAACGCGUUUCCCUCCUAAGGAGAAGACUGCGGGUUCGAGUCCCGUACGGAGUG [G1A C27U A70G C71U], for which the “yeast fitness (ln)” value was -0.11.

With AUUCCGUUGGCGUAAUGGUAACGCGUUUCCCUCCUAAGGAGACGACUGCGGGUUCGAGUCCCGUAUGGAUUG [G1A C27U A43C C66U A70U C71U], the “yeast fitness (ln)” value is -0.51.

AUUCCGUUGGCGUAAUGGUAACGCGUUUCCCUCCUAAGGAGAAGAUUGCGGGUUCGAGUCCCGUACGGAUUG [G1A C27U C46U A70U C71U]: the “yeast fitness (ln)” value is -0.178.
